Laboratory results reported in publication PMC3983348 (Journal of Medicinal Chemistry, 2014).
Where two headings read alike, the source gives them in different places.

Assays:
recombinant Top1 [1] = target: T1, recombinant Top1 (Homo sapiens, UniProt P11387); test: Top1-mediated DNA cleavage assay; assay type: biochemical; conditions: compound-induced DNA cleavage, score based on the activity of 1 μM camptothecin
T1 sequence (P11387 1-765): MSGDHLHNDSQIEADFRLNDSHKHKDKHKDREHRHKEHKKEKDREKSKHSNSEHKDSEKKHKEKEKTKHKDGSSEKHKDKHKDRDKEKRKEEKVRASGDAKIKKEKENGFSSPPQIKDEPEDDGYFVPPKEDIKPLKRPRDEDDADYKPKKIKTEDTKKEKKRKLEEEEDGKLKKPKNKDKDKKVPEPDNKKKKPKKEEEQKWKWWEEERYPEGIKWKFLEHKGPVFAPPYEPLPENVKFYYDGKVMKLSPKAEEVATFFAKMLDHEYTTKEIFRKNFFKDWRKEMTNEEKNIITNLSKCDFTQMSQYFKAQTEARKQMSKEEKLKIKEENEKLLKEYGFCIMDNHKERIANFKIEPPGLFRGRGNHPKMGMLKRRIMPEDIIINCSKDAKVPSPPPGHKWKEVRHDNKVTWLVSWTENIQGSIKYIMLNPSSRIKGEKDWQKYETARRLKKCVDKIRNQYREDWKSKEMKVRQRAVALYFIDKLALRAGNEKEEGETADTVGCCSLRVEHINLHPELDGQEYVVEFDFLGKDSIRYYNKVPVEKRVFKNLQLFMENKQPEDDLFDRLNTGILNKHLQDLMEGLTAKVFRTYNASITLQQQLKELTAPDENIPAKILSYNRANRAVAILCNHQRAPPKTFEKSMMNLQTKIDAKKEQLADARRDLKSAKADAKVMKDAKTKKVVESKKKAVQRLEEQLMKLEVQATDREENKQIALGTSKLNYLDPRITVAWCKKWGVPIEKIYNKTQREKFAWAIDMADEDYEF

colon, HCT-116 [2] = test: NCI-60 five-dose assay, HCT-116; assay type: cell-based; conditions: Homo sapiens, HCT-116, read-out: cytotoxicity GI50, colon, HCT-116
Method in brief: (§1)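 Run in the National Cancer Institute's NCI-60 human cancer cell panel. Test compounds were first screened in a one-dose assay at 10–5 M, reading growth percent relative to vehicle-treated control.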

[3] = tested on: panel of 60 different human cancer cell lines; test: NCI-60 five-dose assay, mean graph midpoint; assay type: cell-based; conditions: mean graph midpoint of growth inhibition, five-dose assay 10^–8 to 10^–4 M
∼60 cancer cell lines = test: NCI-60 one-dose assay; assay type: cell-based; conditions: Homo sapiens, read-out: mean growth, %, 10 μM compound, one-dose assay, relative to vehicle-treated control
Method in brief: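 Single-dose screen at 10–5 M across the ~60 human cancer cell lines of the NCI-60 panel. Growth percent of treated cells was expressed relative to vehicle-treated controls and averaged over the panel.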

breast, MCF7 [4] = conditions: read-out: cytotoxicity GI50, breast, MCF7; five-dose assay; cited from earlier work
melanoma, UACC-62 [5] = conditions: read-out: cytotoxicity GI50, melanoma, UACC-62; five-dose assay; cited from earlier work
ovarian, OVCAR-3 [6] = conditions: read-out: cytotoxicity GI50, ovarian, OVCAR-3; five-dose assay; cited from earlier work
prostate, DU-145 [7] = conditions: read-out: cytotoxicity GI50, prostate, DU-145; five-dose assay; cited from earlier work
[8] = tested on: panel of 60 different human cancer cell lines; conditions: mean graph midpoint, five-dose assay; cited from earlier work
lung, HOP-62 [9] = conditions: read-out: cytotoxicity GI50, lung, HOP-62; five-dose assay; cited from earlier work
renal, SN12C [10] = conditions: read-out: cytotoxicity GI50, renal, SN12C; five-dose assay; cited from earlier work
colon, HCT-116 [11] = conditions: read-out: cytotoxicity GI50, colon, HCT-116; five-dose assay; cited from earlier work
recombinant Top1 [12] = target: T1, recombinant Top1; set-up: key to the marks not given beside the values; conditions: score based on the activity of 1 μM camptothecin; cited from earlier work
CNS, SF-539 = conditions: read-out: cytotoxicity GI50, CNS, SF-539; five-dose assay; cited from earlier work
lung, HOP-62 [13] = test: NCI-60 five-dose assay, HOP-62; assay type: cell-based; conditions: Homo sapiens, HOP-62, read-out: cytotoxicity GI50, lung, HOP-62
Method in brief: as §1

ovarian, OVCAR-3 [14] = test: NCI-60 five-dose assay, OVCAR-3; assay type: cell-based; conditions: Homo sapiens, OVCAR-3, read-out: cytotoxicity GI50, ovarian, OVCAR-3
Method in brief: as §1

prostate, DU-145 [15] = test: NCI-60 five-dose assay, DU-145; assay type: cell-based; conditions: Homo sapiens, DU-145, read-out: cytotoxicity GI50, prostate, DU-145
Method in brief: as §1

renal, SN12C [16] = test: NCI-60 five-dose assay, SN12C; assay type: cell-based; conditions: Homo sapiens, read-out: cytotoxicity GI50, renal, SN12C
Method in brief: as §1

breast, MCF7 [17] = test: NCI-60 five-dose assay, MCF7; assay type: cell-based; conditions: Homo sapiens, MCF7, read-out: cytotoxicity GI50, breast, MCF7
Method in brief: as §1

melanoma, UACC-62 [18] = test: NCI-60 five-dose assay, UACC-62; assay type: cell-based; conditions: Homo sapiens, UACC-62, read-out: cytotoxicity GI50, melanoma, UACC-62
Method in brief: as §1

| Structure (SMILES) | Top1 cleavage (recombinant Top1 [1]) | GI50 (colon, HCT-116 [2]) | MGM [3] | activity at 10 µM (∼60 cancer cell lines) | GI50 (breast, MCF7 [4]) | GI50 (melanoma, UACC-62 [5]) | GI50 (ovarian, OVCAR-3 [6]) | GI50 (prostate, DU-145 [7]) | MGM [8] | GI50 (lung, HOP-62 [9]) | GI50 (renal, SN12C [10]) | GI50 (colon, HCT-116 [11]) | Top1 cleavage (recombinant Top1 [12]) | GI50 (CNS, SF-539) | GI50 (lung, HOP-62 [13]) | GI50 (ovarian, OVCAR-3 [14]) | GI50 (prostate, DU-145 [15]) | GI50 (renal, SN12C [16]) | GI50 (breast, MCF7 [17]) | GI50 (melanoma, UACC-62 [18]) |
| --- | --- | --- | --- | --- | --- | --- | --- | --- | --- | --- | --- | --- | --- | --- | --- | --- | --- | --- | --- | --- |
| O=C1c2ccccc2-c2c1c1ccc([N+](=O)[O-])cc1c(=O)n2C[C@H](O)[C@@H](O)[C@@H](O)[C@H](O)CO [Compound 69, (2′S,3′R,4′S,5′R)-5,6-Dihydro-6-(2′,3′,4′,5′,6′-pentahydroxyhexyl)-3-nitro-5,11-dioxo-11H-indeno[1,2-c]isoquinoline] | ++++ | 3390 nM | 7.94 µM | 51.5 to 73.2% |  |  |  |  |  |  |  |  |  |  |  |  |  |  |  |  |
| COc1cc2c3c(n(CCCN4CCOCC4)c(=O)c2cc1OC)-c1cc2c(cc1C3=O)OCO2 [Compound 4, 2,3-Dimethoxy-6-(3-morpholinopropyl)-5,6-dihydro-8,9-methylenedioxy-5,12-dioxoindeno[1,2-c]isoquinoline] |  |  |  |  | 370 nM | 30 nM | 74100 nM | 155 nM | 4.64 ± 1.25 µM | 1780 nM | 813 nM | 1150 nM | ++++ | 40 nM |  |  |  |  |  |  |
| CC[C@@]1(O)C(=O)OCc2c1cc1n(c2=O)Cc2cc3ccccc3nc2-1 [Compound 1, camptothecin, reference compound] |  | 30 nM |  |  |  |  |  |  |  |  |  |  |  |  | 10 nM | 220 nM | 10 nM | 20 nM | 10 nM | 10 nM |
| COc1cc2c3c(n(CCCn4ccnc4)c(=O)c2cc1OC)-c1cc2c(cc1C3=O)OCO2 [Compound 5, 6-(3-(1H-Imidazol-1-yl)propyl)-2,3-dimethoxy-5,6-dihydro-8,9-methylendioxy-5,12-dioxoindeno[1,2-c]isoquinoline] |  |  |  |  |  | < 10 nM | 85 nM | < 10 nM | 0.079 ± 0.023 µM | < 10 nM | < 10 nM | < 10 nM | ++++ | 37 nM |  |  |  |  |  |  |
